Assay results: ChEMBL document CHEMBL1140638, “Kipukasins, nucleoside derivatives from Aspergillus versicolor” (2007)
The source made the active and inactive calls. The rule behind the calls is not given here.

Assays:
Aspergillus flavus = experiment: Antifungal activity against Aspergillus flavus NRRL 6541 at 200 ug/disk; type: functional, organism-based
Fusarium verticillioides = experiment: Antifungal activity against Fusarium verticillioides NRRL 25457 at 200 ug/disk; type: functional, organism-based
Staphylococcus aureus = experiment: Antibacterial activity against Staphylococcus aureus ATCC 29213 at 100 ug/disk; type: functional
Outline: (§1)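 Disk diffusion assay with 100 μg of compound per disk. Strains used were Staphylococcus aureus ATCC 29213 and Bacillus subtilis ATCC 6051. The read-out was the diameter of the zone of inhibition in mm.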

Candida albicans = experiment: Antifungal activity against Candida albicans ATCC 14053 at 200 ug/disk; type: functional, organism-based
Bacillus subtilis = experiment: Antibacterial activity against Bacillus subtilis at 100 ug/disk; type: functional; outline: as §1

SMILES | Activity (Aspergillus flavus) | Activity (Fusarium verticillioides) | Activity (Staphylococcus aureus) | Activity (Candida albicans) | Activity (Bacillus subtilis) | zone of inhibition at 100 µg/disc (Bacillus subtilis; read-out: IZ) | zone of inhibition at 100 µg/disc (Staphylococcus aureus; read-out: IZ)
COc1cc(O)cc(C)c1C(=O)O[C@H]1[C@@H](OC(C)=O)[C@H](n2ccc(=O)n(C)c2=O)O[C@@H]1CO | inactive | inactive | inactive | inactive | inactive | – | –
COc1cc(O)cc(C)c1C(=O)O[C@H]1[C@@H](O)[C@H](n2ccc(=O)n(C)c2=O)O[C@@H]1CO | inactive | inactive | inactive | inactive | inactive | – | –
COc1cc(O)cc(C)c1C(=O)O[C@H]1[C@@H](OC(C)=O)[C@H](n2ccc(=O)[nH]c2=O)O[C@@H]1CO | inactive | inactive | – | inactive | – | 12 mm | –
COc1cc(C)c(C(=O)O[C@H]2[C@@H](O)[C@H](n3ccc(=O)[nH]c3=O)O[C@@H]2CO)c(OC)c1 | inactive | inactive | inactive | inactive | inactive | – | –
COc1cc(C)c(C(=O)O[C@@H]2[C@H](O)[C@@H](CO)O[C@H]2n2ccc(=O)[nH]c2=O)c(OC)c1 | inactive | inactive | inactive | inactive | inactive | – | –
COc1cc(C)c(C(=O)O[C@H]2[C@@H](OC(C)=O)[C@H](n3ccc(=O)[nH]c3=O)O[C@@H]2CO)c(O)c1 | inactive | inactive | inactive | inactive | inactive | – | –
COc1cc(C)c(C(=O)O[C@H]2[C@@H](OC(C)=O)[C@H](n3ccc(=O)[nH]c3=O)O[C@@H]2CO)c(OC)c1 | inactive | inactive | – | inactive | – | – | 18 mm
